Screening results from PubChem.
ASAP1 inh = inhibitors of human ASAP1 ArfGAP activity, primary screen, biochemical, fluorescence polarization; inhibition, % at 16.5 µM; ASAP1-stimulated ARF1 GTP hydrolysis, GDP FP detection; AID 624377, 2012; 360,000 compounds, 0.19% hits; in the data active = inhibition above about 25%;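 also: 0% = vehicle with enzyme and substrate and 100% = no enzyme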
ARFGAP1 inh = inhibitors of rat ARFGAP1 GAP activity, primary screen, biochemical, fluorescence polarization, GDP tracer; Arfgap1-stimulated ARF1 GTP hydrolysis, GDP FP detection; inhibition, % at 16.5 µM; AID 651572, 2012; 360,000 compounds, 0.26% hits; ADP-ribosylation factor GTPase-activating protein 1 (Rattus norvegicus), Q62848;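 active = inhibition above a per-plate limit, mean inhibition of low control wells plus 3 SD, cut at about 25% in these data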;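 also: 0% = DMSO wells with enzyme and 100% = wells lacking Arfgap1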
Target sequence (Q62848 1-136 limits assumed): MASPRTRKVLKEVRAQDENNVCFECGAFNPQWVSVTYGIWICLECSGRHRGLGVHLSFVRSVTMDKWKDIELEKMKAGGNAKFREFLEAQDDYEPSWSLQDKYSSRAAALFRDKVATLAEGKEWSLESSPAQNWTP
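Assay system: Rat Arfgap1 GAP domain (His6, aa 1-136), purified enzyme | Buffer or medium: HEPES 25 mM pH 7.5, NaCl 150 mM, MgCl2, DTT | Schedule: GTP hydrolysis reaction 2 h at 25 °C | Signal: FP of antibody-bound GDP Alexa 633 tracer, ex 620/em 688 nm | Measure: Percent inhibition of Arfgap1-stimulated GTP hydrolysis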
ZTA counter = blocks Epstein-Barr virus ZTA, an EBNA-1 counter-screen | ZTA-DNA binding, fluorescence polarization | inhibition, % at 11 µM | 320,000 compounds, 0.15% hits | AID 2234; in the data active = inhibition above about 33%
Target sequence (P03206 whole entry, looked up): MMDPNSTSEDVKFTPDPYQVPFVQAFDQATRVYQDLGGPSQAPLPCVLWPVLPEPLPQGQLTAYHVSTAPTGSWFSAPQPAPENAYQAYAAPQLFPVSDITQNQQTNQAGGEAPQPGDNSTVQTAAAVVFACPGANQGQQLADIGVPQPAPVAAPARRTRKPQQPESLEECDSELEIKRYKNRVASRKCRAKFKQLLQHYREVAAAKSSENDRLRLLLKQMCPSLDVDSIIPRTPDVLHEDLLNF
EBNA-1 inh = EBNA-1 DNA-binding inhibitors, primary screen, biochemical, fluorescence polarization. AID 1950, 2009. 300,000 compounds, 0.34% hits. inhibition, % at 14.8 µM; in the data active = inhibition above about 28%
ASAP1 GAP conf = ASAP1 GAP activity inhibitors, confirmation, biochemical, fluorescence polarization, human, triplicate; shares compounds with ASAP1 inh; 620 compounds, 37% hits; ASAP1-stimulated Arf1 GTPase, GDP fluorescence polarization; inhibition, % at 16.5 µM;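 active = mean inhibition over triplicates exceeds the hit threshold derived for the earlier primary screening run, cut at about 25% in these data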
The depositor's hits bear a star; · = not tested or not shown. The list is not random: actives were taken first. Their share in the collection is about 0.75%.

SMILES	ASAP1 inh	ARFGAP1 inh	ZTA counter	EBNA-1 inh	ASAP1 GAP conf
COCCCn1cnn2c(=O)c3ccccc3nc2c1=O	9	-1	·	·	·
Cc1cc(N2CCN(CC(C)(C)O)C[C@@H]2C)ccc1N1CCN(CC(C)(C)O)[C@H](C)C1	6	-1	·	·	·
Cc1cc(C)n(/N=C/c2ccco2)c(=O)c1C#N	25*	2	-12	-9	0
Cc1cc(N=Cc2c(O)n(-c3ccc4c(c3)OCO4)c(=O)c3ccccc23)ccn1	39*	-8	-2	4	50*
O=C1C=CC(=O)N1c1cccc2cccnc12	25*	3	·	·	3
COc1cc2c(C#N)c(N3CCCCC3)nc(N)c2c(N)n1	10	8	-2	2	·
CCOC(=O)c1sc(Nc2nc3c(OC)cccc3s2)nc1C	25*	1	-13	-7	14
COc1cc(OC)c(NC(=O)NNC(=O)C(=O)NC2CC2)cc1Cl	-7	-7	·	·	·
COc1cc(C(c2oc(CO)cc(=O)c2O)c2oc(CO)cc(=O)c2O)cc(OC)c1OC	17	5	-8	-7	·
COc1ccc(C=NNC(=S)NN=Cc2ccc(OC)c(OC)c2)cc1OC	34*	44*	·	·	59*
COC(=O)c1cc2c(c3c4cc(C)ccc4n(S(=O)(=O)c4cccc(C)c4)c13)C(=O)N(Cc1ccc(C(F)(F)F)cc1)C2	4	13	·	·	·
CC(Cc1cccs1)NC(=S)Nc1ccc(Cl)c(Cl)c1 (configuration not stated)	-5	4	-5	3	·
Cc1cc(C)c(C#N)c(SCc2cn3c(C)cccc3n2)n1	25*	18	-15	5	19
CC(=O)N(c1nc2ccccc2s1)N1C(=O)c2ccccc2C1=O	6	5	·	·	·
CC(C)[C@H](NC(=O)C1CC1)C(=O)N1CCC[C@H]1C(=O)NCCc1ccccc1Cl	24	-2	·	·	·
NC(=O)COC(=O)CC(NC(N)=O)c1ccc(Cl)cc1 (configuration not stated)	26*	1	-3	-8	0
O=C(C(=O)N1CCN(S(=O)(=O)c2ccc(C(F)(F)F)cc2)CC1)c1cccc(C(F)(F)F)c1	-13	-3	·	·	·
CCCCOCC1CN(CCCC)S(=O)(=O)c2c(Oc3ccc(SC)c(C)c3)cccc2O1 (configuration not stated)	2	0	·	·	·
Cc1cc(Nc2cc(Cl)nc(Sc3ccc(NC(=O)C4CC4)cc3)n2)n[nH]1	30*	18	5	-2	22
OCCCNc1cc(-c2ccnc(Nc3cccc(Cl)c3)n2)ccn1	27*	10	7	11	18
O=C(NCCc1nc2ccccc2[nH]1)c1ccc(F)cc1	·	·	6	1	·
O=c1c(-c2c(O)cc(O)c3c(=O)cc(-c4ccc(O)cc4)oc23)c(-c2ccc(O)cc2)oc2cc(O)cc(O)c12	25*	20	9	10	27*
CCc1c(Cc2ccccc2)ncn1CCc1ccccc1OC	7	-8	·	·	·
O=C(Nc1ccc2ccccc2c1)C(=O)C1C(=O)Nc2ccccc21 (configuration not stated)	25*	-11	-1	-4	-4
CC(=O)Nc1ccc(NC(=O)C2CCCN(C(=O)c3ccc(Cl)cc3)C2)cc1 (configuration not stated)	3	8	-3	-9	·
SMILES	ASAP1 inh	ARFGAP1 inh	ZTA counter	EBNA-1 inh	ASAP1 GAP conf
Cc1cc(NC(=O)c2ccc(NC(=O)C3CC3)cc2)no1	8	-2	3	4	·
Cn1c(SCC(=O)NC2CCCC2)nc2c(c1=O)SCC2	28*	17	8	8	10
COc1ccccc1NS(=O)(=O)c1cc(NC(=O)/C=C/c2cccs2)ccc1N1CCOCC1	32*	20	3	0	18
COc1cc(/C=C/C(=O)Nc2cc(C(F)(F)F)ccc2Cl)cc(OC)c1OC	25*	2	-25	-3	14
CC(Nc1cccc2ccccc12)C(=O)N/N=C/c1ccc([N+](=O)[O-])cc1 (configuration not stated)	26*	6	5	-3	9
CN1CCCCC(NC(=O)c2cccs2)C1=O (configuration not stated)	-2	4	·	·	·
COc1cc2c3nnc(-c4ccc(F)cc4)c-3cn(Cc3cccc(C)c3)c2cc1OC	123*	-6	-12	-1	181*
COc1ccccc1NS(=O)(=O)c1ccc(C)c(C(=O)Nc2cc(C)on2)c1	26*	2	·	·	7
CC(=O)NCCNc1nc2cc(-c3ccccc3)sc2c(=O)n1C	28*	-4	·	·	5
O=C(Nc1ccc(Nc2ccncc2)cc1)c1ccc(Nc2ccnc3ccc([N+](=O)[O-])cc23)cc1	46*	77*	·	·	75*
COc1ccc2nc(NC(=O)c3cccc(N4C(=O)CCC4=O)c3)sc2c1	26*	-2	-2	·	9
COc1ccc(-c2cn(Cc3ccc4ccccc4c3)nn2)cc1	10	2	-13	5	·
O=C(N[C@H](Cc1ccccc1)C(=O)N1CCN(c2ccc(Cl)cn2)CC1)[C@H]1O[C@@H](n2ccc(=O)[nH]c2=O)[C@H](O)[C@@H]1O	-1	5	·	·	·
CCOC(=O)C1=CCN(S(=O)(=O)c2ccc(Cl)cc2)C1c1cccc(Cl)c1 (configuration not stated)	1	-4	·	·	·
O=C(Nc1cccc(CNCCc2c[nH]c3ccccc23)c1)c1ccccc1Cl	29*	3	-3	3	7
Cc1occc1-c1nnc(SCC(=O)NCc2cccs2)n1-c1ccc(F)cc1	26*	-4	-16	-5	6
Cc1ccc(Cl)c2sc(NC(=O)C3=COCCO3)nc12	27*	8	8	9	14
C[C@@H]1C=CCCO[C@]12C(=O)N(Cc1ccccc1C(F)(F)F)c1ccccc12	4	-9	·	·	·
CCc1cc2cc(C)c(C)cc2nc1SCC(=O)NNC(=O)c1ccco1	-15	9	-7	6	·
COc1ccc(/C=N/NC(=O)c2ccccc2OC)cc1COc1ccccc1[N+](=O)[O-]	6	3	-7	5	·
Nc1nnnn1/N=C/c1ccccc1	-5	10	·	·	·
Cc1cc(N2CCN(C)CC2)nc2ccc(NC(=O)CCC(=O)NCCC3=CCCCC3)cc12	17	6	-15	2	·
C=CCN(c1ccccc1OC)S(=O)(=O)c1cccc(C(=O)OCC(=O)N2CCOCC2)c1	76*	-4	·	·	6
NC(=O)c1c(N)[nH]c(C(=O)c2ccccc2)c1-c1ccc(Br)cc1	1	1	·	·	·
